ABHD5 PLIN5 PPI: ABHD5-PLIN5 interaction inhibitors, primary screen, cell lysate, split luciferase complementation, luminescence. Split G. princeps luciferase complementation, 4 h. AID 602281, 2012. 360,000 tested, 0.78% active. inhibition, % at 4 µM;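 active = inhibition above the mean inhibition across every tested compound plus 3 SD, cut at about 22% in these data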;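 note: 0% = DMSO only wells and the 100% control is not disclosed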
NadD inh: inhibitors of S. aureus NadD, primary screen, biochemical, colorimetric, uHTS; Nicotinate-nucleotide adenylyltransferase NadD (Staphylococcus aureus N315); purified NadD enzyme, colorimetric absorbance read-out; inhibition, % at 20 µM; 360,000 tested, 0.78% active; in the data active = inhibition above about 26%
Beta2AR agonist: beta2AR agonists driving receptor internalization, primary screen, cell-based, FAP fluorogen, flow cytometry; Beta-2 adrenergic receptor (Homo sapiens), P07550; Am2.2-beta2AR cells; response, % (concentration not given with the values); 340,000 tested, 0.43% active;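 active = response above a set limit, near 3 SD of response in nonfluorescent compounds, cut at about 42% in these data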
Target sequence (P07550 whole entry, looked up): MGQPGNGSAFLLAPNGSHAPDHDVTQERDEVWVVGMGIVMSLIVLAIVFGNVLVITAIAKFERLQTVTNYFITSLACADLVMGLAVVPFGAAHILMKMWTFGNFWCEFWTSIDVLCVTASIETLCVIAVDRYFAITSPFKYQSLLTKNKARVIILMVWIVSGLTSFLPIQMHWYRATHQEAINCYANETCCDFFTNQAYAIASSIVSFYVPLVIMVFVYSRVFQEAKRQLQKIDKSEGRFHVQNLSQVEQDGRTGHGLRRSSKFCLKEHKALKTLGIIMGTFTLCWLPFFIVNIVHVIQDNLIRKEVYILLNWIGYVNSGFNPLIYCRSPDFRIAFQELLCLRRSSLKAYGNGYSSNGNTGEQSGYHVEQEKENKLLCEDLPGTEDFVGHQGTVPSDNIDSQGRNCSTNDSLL
SENP1 inh: human SENP1 catalytic domain inhibitors, primary screen, biochemical, FRET, uHTS; Sentrin-specific protease 1 (Homo sapiens), Q9P0U3; recombinant SENP1 catalytic domain, CyPet-SUMO1-YPet FRET cleavage; inhibition, % at 10 µM; 360,000 tested, 0.21% active; AID 624204, 2012;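 active = inhibition at least 30% at 10 µM, raw YFP signal under a set limit, fluorescence ratio 0.5 to 1.5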;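 note: 0% = enzyme with DMSO and 100% = no enzyme wells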
Target sequence (Q9P0U3 419-644 limits assumed): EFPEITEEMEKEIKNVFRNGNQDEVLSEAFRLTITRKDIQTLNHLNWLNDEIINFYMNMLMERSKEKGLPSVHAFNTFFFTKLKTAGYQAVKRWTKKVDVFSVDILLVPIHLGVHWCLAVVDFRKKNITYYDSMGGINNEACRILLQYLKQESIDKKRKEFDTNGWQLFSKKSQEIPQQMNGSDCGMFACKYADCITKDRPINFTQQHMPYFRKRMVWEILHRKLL
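Assay system: hSENP1 catalytic domain, recombinant. Amount: SENP1 enzyme, 20 pM final. Schedule: 50 min reaction, RT, dark. Technique: FRET, CFP and YFP emission. Control set: no-enzyme wells low, DMSO-plus-enzyme wells high control.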
GRK2 inh: compounds blocking aptamer binding on GRK2 – biochemical, human GRK2, bead flow cytometry, HTS, primary screen | inhibition of aptamer binding, % at 10 µM | FAM-aptamer displacement from GRK2 | 330,000 tested, 0.59% active | Beta-adrenergic receptor kinase 1 (Homo sapiens), P25098 | AID 488847, 2010;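 active = inhibition of aptamer binding above 40%, roughly 3 SD of noise, on plates passing a quality check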;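 note: median bead fluorescence of bound FAM aptamer so fluorescent compounds give negative values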
GRK2 CP1: GRK2 aptamer-displacing inhibitors, retest, confirmation, biochemical, cherry pick 1, bead flow cytometry. shares compounds with GRK2 inh. bead-bound GRK2, FAM-aptamer displacement. aptamer displacement, % at 10 µM. 2,000 tested, 4% active. AID 504451, 2011;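 active = aptamer displacement above 40%, near three times the noise of non-fluorescent compounds, on plates passing quality checks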;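 note: negative values mostly reflect intrinsic compound fluorescence rather than true enhancement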
Aptamer quench SP: quenches fluorescent RNA aptamer, GRK2 hit artifact; shares compounds with GRK2 inh; Carboxyfluorescein RNA aptamer on beads, flow cytometry quenching; hits give low values; fluorescence response (% of DMSO), % at 10 µM; 2,000 tested, under 10 active; AID 504580;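 active = compounds that quench the bead-bound fluorescent RNA probe, cutting fluorescence to under half of the solvent control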;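 note: counterscreen run without GRK2 so only probe quenching by compound is measured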
GRK2 confirm 2: GRK2 aptamer-displacing inhibitors, hit retest, confirmation, biochemical, cherry pick 2, bead flow cytometry | shares compounds with GRK2 inh | bead-bound GRK2, FAM-aptamer displacement | inhibition of aptamer binding, % at 10 µM | 360 tested, under 10 active | AID 504782, 2011;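 active = inhibition of aptamer binding above 40%, about triple the noise seen with nonglowing compounds, on plates passing quality control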;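 note: negative values mostly come from compounds that fluoresce themselves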
FAM quench CP2: aptamer fluorescence quenching in GRK2 counter-screen. AID 588494. shares compounds with GRK2 inh. 360 tested, under 10 active. fluorescence response vs DMSO, % at 10 µM. carboxyfluorescein RNA aptamer beads, flow cytometry quenching; hits give low values;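 active = response vs DMSO under 50%, meaning signal dropped by over half, treated as fluorescence quencher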;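 note: labelled aptamer on streptavidin beads without GRK2 as a quench counter-screen; 100% = bead fluorescence of DMSO wells and lower means quenching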
An asterisk follows results filed as active; nt = no result shown. The list is not random: actives were taken first. Their share in the collection is about 2.5%.

SMILES	ABHD5 PLIN5 PPI	NadD inh	Beta2AR agonist	SENP1 inh	GRK2 inh	GRK2 CP1	Aptamer quench SP	others
COc1ccc(N2CCN(CCCn3c(=S)[nH]c4ccccc4c3=O)CC2)cc1	11	-8	6	2	23	-2	95
O=C(Nc1ccc(NC(=O)c2ccccc2Cl)cc1)c1cccnc1	5	7	12	1	3	nt	nt
N[C@H]1CONC1=O	nt	nt	nt	nt	4	-1	101
O=C(NCCCNC(=O)c1ccccc1)c1ccccc1	-4	0	6	2	5	nt	nt
CCn1c(SCC(=O)OC)nc2sc3c(c2c1=O)CCC3	1	-2	-8	-1	9	nt	nt	GRK2 confirm 2=14;FAM quench CP2=100
COc1cccc(NC(=O)Nc2cccc(C)n2)c1	-3	-4	21	-1	58*	-1	93
Cc1ccc(NC(=O)CSc2nc3c(c(=O)[nH]2)CCC3)c(C)c1	2	0	5	0	2	nt	nt
Nc1nc(NCCCN2CCOCC2)nc(Nc2cccc(Cl)c2)c1[N+](=O)[O-]	3	1	15	-2	0	nt	nt
NC(=O)C[C@H](N)c1cn([C@@H](CC(N)=O)C(=O)N2CCNCC2)nn1	-2	-1	-3	2	49*	1	101
COc1ccc(C(=O)N/C(=C\c2ccccc2)C(=O)Nc2cccc(C(=O)O)c2)cc1	-3	-8	-6	-2	90*	1	105
Cc1cccc(C)c1NC(=O)CSc1nnc(-c2ccco2)c(-c2ccco2)n1	23*	32*	-12	14	47*	14	100
C=CCN(CC=C)Cc1cc(=O)oc2ccc3ccccc3c12	0	-1	nt	-6	nt	nt	nt
CC(C(=O)N1CCOCCOCCOCC1)N1C(=O)c2ccccc2C1=O (centres undefined)	5	-3	-5	2	86*	-1	98
COc1ccc(C2=NO[C@@H]3C(=O)N(C4CCCCC4)C(=O)[C@H]23)cc1OC	-7	-5	-1	2	2	nt	nt
Nc1nc(-c2ccc(F)cc2)cc(C(F)(F)F)n1	-3	-3	-5	0	3	nt	nt
CC(C)(O)C1CC[C@@](C)([C@@H]2CC[C@]3(C)[C@H]2[C@H](O)CC2[C@@]4(C)CCC(O)C(C)(C)C4C(OC4OC(CO)C(O)C(O)C4O[C@@H]4OCC(O)C(O)C4O)C[C@]23C)O1 (some centres undefined)	1	1	0	-1	0	-2	100
COc1cc(SC)ccc1C(=O)NNC(=O)c1cc(C)oc1C	10	1	-6	2	45*	-4	102
CCCCCC(=O)Nc1nc(C)c(-c2csc(Nc3cc(Cl)ccc3C)n2)s1	-9	22	5	-10	1	nt	nt
COc1ccc(N(C)S(=O)(=O)c2ccc3c(c2)NC(=O)CC(=O)N3)c(OC)c1	7	-2	0	2	4	nt	nt
CC(C)NC(=O)NC(=O)COC(=O)/C=C/c1ccccc1[N+](=O)[O-]	-1	0	6	-1	100*	1	102
Cc1cc(NS(=O)(=O)c2ccc(NC(=O)c3c(F)c(F)c(F)c(F)c3F)cc2)nc(C)n1	1	-2	2	1	56*	nt	nt	GRK2 confirm 2=10;FAM quench CP2=104
C=CCNC(=O)c1onc(CSc2ccc(F)c(F)c2)c1C(=O)NCC=C	-12	-15	5	2	53*	-2	105
CC(C)(C)c1ccc(C2C3=C(CCCC3=O)NC3=C2C(=O)c2ccccc23)cc1 (centres undefined)	18	4	8	2	51*	1	99
COc1ccc(NC(=O)COC(=O)C2CC(=O)N(CCc3ccc(OC)c(OC)c3)C2)cc1Cl (centres undefined)	5	-1	1	3	0	nt	nt
CC(C)(C)NC(=O)C(C1CC1)n1c(=O)c(-c2cc3ccccc3[nH]2)nc2ccccc21 (centres undefined)	-13	nt	nt	-17	nt	nt	nt
SMILES	ABHD5 PLIN5 PPI	NadD inh	Beta2AR agonist	SENP1 inh	GRK2 inh	GRK2 CP1	Aptamer quench SP	others
Nc1ccc(-c2nc3ccccc3o2)cc1	-6	-40	-51	20	1	nt	nt
Cc1ccc(-c2noc(CC(=O)c3ccc([N+](=O)[O-])cc3)n2)cc1	-3	12	-1	-5	nt	nt	nt
O=C(Nc1nc2c(ccc3ccccc32)s1)c1ccco1	6	-10	3	-1	0	nt	nt	GRK2 confirm 2=5;FAM quench CP2=101
CCOC(=O)c1cc2c(=O)n3ccccc3nc2n(Cc2ccc(Cl)cc2)c1=N	-1	-3	-10	-35	nt	nt	nt
COc1ccccc1CNC(=O)CCCn1nc(C)n2ccnc2c1=O	-4	-3	5	-16	0	nt	nt
CCOC(=O)c1c(C)n2c3c(cc(C)cc13)CCC2	-1	-3	-2	3	86*	-2	92
Cc1ccc(C2(c3ccccc3)NC(=O)N(CC(=O)NCc3ccco3)C2=O)cc1C (centres undefined)	12	3	14	2	0	nt	nt
CC(Nc1cccc(C(=O)NC2CC2)c1)c1nnc(-c2ccccc2)o1 (centres undefined)	4	-3	-6	-1	4	0	97
CCOc1ccc(NC(=O)CSc2ccc3nnc(-c4cccnc4)n3n2)cc1	-1	-2	10	0	41*	nt	nt	GRK2 confirm 2=-1;FAM quench CP2=100
Cc1ccc(NC(=O)C(C)OC(=O)c2ccc(NS(=O)(=O)c3ccc(F)c(F)c3)cc2)cc1 (centres undefined)	-11	6	12	-4	2	nt	nt
CCOC(=O)CSc1nc2cc(S(=O)(=O)N3CCOCC3)ccc2n1CC	-1	3	6	-2	0	nt	nt
COc1cc(/C=N/Nc2ccc(C(=O)O)cc2)cc(OC)c1OC	0	1	1	-2	1	nt	nt
Cc1cccc(CN2CCN(Cc3ccc4nonc4c3)CC2CCO)n1 (centres undefined)	-4	-6	-7	1	41*	-14	101
O=C(NC1=NCCS1)C1CCN(S(=O)(=O)c2cc([N+](=O)[O-])ccc2Cl)CC1	-1	15	-4	1	26	1	94
COc1ccc(OC)c(/C=N/NC(=O)c2ccncc2)c1	-1	-9	-6	-1	57*	-1	99
